Test system: human
Experiment: amount in urine after dosing (umol)
Outline: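 Sampling and analytical methods are those of each source and frequently went unreported. The concentration-versus-time and amount-versus-time points were compiled from published in vivo toxicokinetic studies and two structured collections. Most were digitised from plot screenshots with WebPlotDigitizer, with others copied from tables, in the reported units.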

CC(C)(O)C(=O)O [2-hydroxyisobutyrate]
dosed: methyl tert-butyl ether, oral
Details | amount in urine
0 h, 5 mg | 0.0411
6.05 h, 15 mg | 3.18
6.268 h, 5 mg | 1.19
12.12 h, 5 mg | 2.99
12.19 h, 15 mg | 8.45
18.04 h, 15 mg | 10.7
18.39 h, 5 mg | 3.79
24.12 h, 15 mg | 9.14
24.44 h, 5 mg | 3.07
29.96 h, 15 mg | 11.8
30.29 h, 5 mg | 3.64
36.26 h, 15 mg | 9.95
36.46 h, 5 mg | 2.37
42.05 h, 15 mg | 4.96
42.31 h, 5 mg | 1.27
48.24 h, 15 mg | 2.63
48.47 h, 5 mg | 0.849
54.1 h, 15 mg | 3.08
54.53 h, 5 mg | 0.89
59.87 h, 15 mg | 1.63
60.27 h, 5 mg | 0.438
66.05 h, 15 mg | 0.953
66.44 h, 5 mg | 0.123
71.92 h, 15 mg | 0.593
72.6 h, 5 mg | 0.0411
77.99 h, 15 mg | 0.596
83.85 h, 15 mg | 0.357
90.03 h, 15 mg | 0.279
95.89 h, 15 mg | 0.322

inhalation, duration: 4 hr
Details | amount in urine
0 h, dosed: methyl tert-butyl ether, 4.5 ppm | 10.8
0.116 h, dosed: methyl tert-butyl ether, 38.7 ppm | 17.8
0.1579 h, dosed: ethyl tert-butyl ether, 40.6 ppm | 13.3
0.2123 h, dosed: ethyl tert-butyl ether, 4.5 ppm | 11.1
6 h, dosed: ethyl tert-butyl ether, 40.6 ppm | 41
6.115 h, dosed: ethyl tert-butyl ether, 4.5 ppm | 19.1
6.219 h, dosed: methyl tert-butyl ether, 38.7 ppm | 71.9
6.261 h, dosed: methyl tert-butyl ether, 4.5 ppm | 20.2
12 h, dosed: ethyl tert-butyl ether, 40.6 ppm | 65.3
12 h, dosed: methyl tert-butyl ether, 4.5 ppm | 26.8
12.13 h, dosed: methyl tert-butyl ether, 38.7 ppm | 147
12.31 h, dosed: ethyl tert-butyl ether, 4.5 ppm | 23.3
18 h, dosed: ethyl tert-butyl ether, 40.6 ppm | 61.2
18.26 h, dosed: methyl tert-butyl ether, 4.5 ppm | 21.8
18.32 h, dosed: ethyl tert-butyl ether, 4.5 ppm | 21.5
18.4 h, dosed: methyl tert-butyl ether, 38.7 ppm | 149
24 h, dosed: ethyl tert-butyl ether, 40.6 ppm | 50.2
24 h, dosed: methyl tert-butyl ether, 4.5 ppm | 24.3
24.14 h, dosed: methyl tert-butyl ether, 38.7 ppm | 134
24.23 h, dosed: ethyl tert-butyl ether, 4.5 ppm | 20.8
30 h, dosed: ethyl tert-butyl ether, 40.6 ppm | 70.5
30.26 h, dosed: methyl tert-butyl ether, 4.5 ppm | 27.8
30.41 h, dosed: ethyl tert-butyl ether, 4.5 ppm | 22.2
30.42 h, dosed: methyl tert-butyl ether, 38.7 ppm | 132
36.1 h, dosed: methyl tert-butyl ether, 4.5 ppm | 18.2
36.14 h, dosed: methyl tert-butyl ether, 38.7 ppm | 85.6
36.21 h, dosed: ethyl tert-butyl ether, 40.6 ppm | 51
36.28 h, dosed: ethyl tert-butyl ether, 4.5 ppm | 14.6
42.16 h, dosed: ethyl tert-butyl ether, 40.6 ppm | 41.8
42.16 h, dosed: methyl tert-butyl ether, 4.5 ppm | 14.4
42.29 h, dosed: methyl tert-butyl ether, 38.7 ppm | 63
42.3 h, dosed: ethyl tert-butyl ether, 4.5 ppm | 13.6
48.13 h, dosed: methyl tert-butyl ether, 38.7 ppm | 41.8
48.16 h, dosed: ethyl tert-butyl ether, 40.6 ppm | 34.3
48.47 h, dosed: ethyl tert-butyl ether, 4.5 ppm | 14.4
54.21 h, dosed: ethyl tert-butyl ether, 40.6 ppm | 30.1
54.31 h, dosed: methyl tert-butyl ether, 38.7 ppm | 48.6
60.15 h, dosed: methyl tert-butyl ether, 38.7 ppm | 33.6
60.16 h, dosed: ethyl tert-butyl ether, 40.6 ppm | 37.6
66.16 h, dosed: ethyl tert-butyl ether, 40.6 ppm | 20.9
66.32 h, dosed: methyl tert-butyl ether, 38.7 ppm | 24
72.06 h, dosed: methyl tert-butyl ether, 38.7 ppm | 17.8
72.16 h, dosed: ethyl tert-butyl ether, 40.6 ppm | 17.5

— EPA's CvTdb concentration-time database
